Columns and labels:
Conditions in all cases: in vivo
Adrenal [1] = assay: Drug uptake in Sprague-Dawley rat adrenal at 11.7 to 12.3 uCi, iv after 0.5 hrs by liquid scintillation counting; format: ADME, organism-based, Adrenal gland
In short: (§1)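 Adult male Sprague-Dawley rats, 200–420 g, fed ad libitum. They got ¹²⁵I-labelled agent in saline (9.0–9.5 µCi/mg), 0.1 mL, by tail vein under ether. Five rats per time point were exsanguinated under ether. Organs were excised, rinsed, blotted and weighed. Duplicate samples were counted in a well-scintillation gamma counter (87% efficiency). Results are % administered dose/g, mean ± SEM.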

[2] = Drug uptake in Sprague-Dawley rat bone marrow at 11.7 to 12.3 uCi, iv after 0.5 hrs by liquid scintillation counting; format: ADME, organism-based; in short: as §1
Brain [3] = assay: Drug uptake in Sprague-Dawley rat brain at 11.7 to 12.3 uCi, iv after 0.5 hrs by liquid scintillation counting; format: ADME, organism-based; in short: as §1
[4] = Drug uptake in Sprague-Dawley rat diaphragm at 11.7 to 12.3 uCi, iv after 0.5 hrs by liquid scintillation counting; format: ADME, organism-based; in short: as §1
Duodenum [5] = assay: Drug uptake in Sprague-Dawley rat duodenum at 11.7 to 12.3 uCi, iv after 0.5 hrs by liquid scintillation counting; format: ADME, organism-based; in short: as §1
[6] = Drug uptake in Sprague-Dawley rat auricle at 11.7 to 12.3 uCi, iv after 0.5 hrs by liquid scintillation counting; format: ADME, organism-based; in short: as §1
[7] = Drug uptake in Sprague-Dawley rat ventricle at 11.7 to 12.3 uCi, iv after 0.5 hrs by liquid scintillation counting; format: ADME, organism-based, Cardiac ventricle
In short: (§2)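 ¹²⁵I-labelled bisquaternary dissolved in saline (26 mg/2.0 mL), 9.0–9.5 μCi/mg, given in 0.1 mL via tail vein under ether to adult male Sprague-Dawley rats (200–420 g). Rats were killed by exsanguination under ether at 0.5 or 2 h. Organs were excised, rinsed, blotted and weighed, and duplicate samples were gamma-counted in a well-scintillation counter (87% efficiency). Results are % administered dose/g, mean ± SEM, five rats.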

[8] = Drug uptake in Sprague-Dawley rat intervertebral disk at 11.7 to 12.3 uCi, iv after 0.5 hrs by liquid scintillation counting; format: ADME, organism-based; in short: as §1
Kidney [9] = assay: Drug uptake in Sprague-Dawley rat kidney at 11.7 to 12.3 uCi, iv after 0.5 hrs by liquid scintillation counting; format: ADME, organism-based; in short: as §1
Liver [10] = assay: Drug uptake in Sprague-Dawley rat liver at 11.7 to 12.3 uCi, iv after 0.5 hrs by liquid scintillation counting; format: ADME, organism-based; in short: as §1
Lung [11] = assay: Drug uptake in Sprague-Dawley rat lung at 11.7 to 12.3 uCi, iv after 0.5 hrs by liquid scintillation counting; format: ADME, organism-based; in short: as §1
[12] = Drug uptake in Sprague-Dawley rat meninges at 11.7 to 12.3 uCi, iv after 0.5 hrs by liquid scintillation counting; format: ADME, organism-based; in short: as §1
Pituitary gland [13] = assay: Drug uptake in Sprague-Dawley rat pituitary at 11.7 to 12.3 uCi, iv after 0.5 hrs by liquid scintillation counting; format: ADME, organism-based; in short: as §1
Pancreas [14] = assay: Drug uptake in Sprague-Dawley rat pancreas at 11.7 to 12.3 uCi, iv after 0.5 hrs by liquid scintillation counting; format: ADME, organism-based; in short: as §1
Spleen [15] = assay: Drug uptake in Sprague-Dawley rat spleen at 11.7 to 12.3 uCi, iv after 0.5 hrs by liquid scintillation counting; format: ADME, organism-based; in short: as §2
Testes [16] = assay: Drug uptake in Sprague-Dawley rat testes at 11.7 to 12.3 uCi, iv after 0.5 hrs by liquid scintillation counting; format: ADME, organism-based, Testis; in short: as §2
Thyroid gland [17] = assay: Drug uptake in Sprague-Dawley rat thyroid at 11.7 to 12.3 uCi, iv after 0.5 hrs by liquid scintillation counting; format: ADME, organism-based; in short: as §2
[18] = Drug uptake in Sprague-Dawley rat trachea at 11.7 to 12.3 uCi, iv after 0.5 hrs by liquid scintillation counting; format: ADME, organism-based; in short: as §2
Blood [19] = assay: Drug uptake in Sprague-Dawley rat blood at 11.7 to 12.3 uCi, iv after 0.5 hrs by liquid scintillation counting; format: ADME, organism-based; in short: as §1
Adrenal [20] = assay: Drug uptake in Sprague-Dawley rat adrenal at 11.7 to 12.3 uCi, iv after 2 hrs by liquid scintillation counting; format: ADME, organism-based, Adrenal gland; in short: as §1
[21] = Drug uptake in Sprague-Dawley rat bone marrow at 11.7 to 12.3 uCi, iv after 2 hrs by liquid scintillation counting; format: ADME, organism-based; in short: as §1
Brain [22] = assay: Drug uptake in Sprague-Dawley rat brain at 11.7 to 12.3 uCi, iv after 2 hrs by liquid scintillation counting; format: ADME, organism-based; in short: as §1
[23] = Drug uptake in Sprague-Dawley rat diaphragm at 11.7 to 12.3 uCi, iv after 2 hrs by liquid scintillation counting; format: ADME, organism-based; in short: as §1
Duodenum [24] = assay: Drug uptake in Sprague-Dawley rat duodenum at 11.7 to 12.3 uCi, iv after 2 hrs by liquid scintillation counting; format: ADME, organism-based; in short: as §1
[25] = Drug uptake in Sprague-Dawley rat auricle at 11.7 to 12.3 uCi, iv after 2 hrs by liquid scintillation counting; format: ADME, organism-based; in short: as §1
[26] = Drug uptake in Sprague-Dawley rat ventricle at 11.7 to 12.3 uCi, iv after 2 hrs by liquid scintillation counting; format: ADME, organism-based, Cardiac ventricle; in short: as §2
[27] = Drug uptake in Sprague-Dawley rat intervertebral disk at 11.7 to 12.3 uCi, iv after 2 hrs by liquid scintillation counting; format: ADME, organism-based; in short: as §1
Kidney [28] = assay: Drug uptake in Sprague-Dawley rat kidney at 11.7 to 12.3 uCi, iv after 2 hrs by liquid scintillation counting; format: ADME, organism-based; in short: as §1
Liver [29] = assay: Drug uptake in Sprague-Dawley rat liver at 11.7 to 12.3 uCi, iv after 2 hrs by liquid scintillation counting; format: ADME, organism-based; in short: as §1
Lung [30] = assay: Drug uptake in Sprague-Dawley rat lung at 11.7 to 12.3 uCi, iv after 2 hrs by liquid scintillation counting; format: ADME, organism-based; in short: as §1
[31] = Drug uptake in Sprague-Dawley rat meninges at 11.7 to 12.3 uCi, iv after 2 hrs by liquid scintillation counting; format: ADME, organism-based; in short: as §1
Pituitary gland [32] = assay: Drug uptake in Sprague-Dawley rat pituitary at 11.7 to 12.3 uCi, iv after 2 hrs by liquid scintillation counting; format: ADME, organism-based; in short: as §1
Pancreas [33] = assay: Drug uptake in Sprague-Dawley rat pancreas at 11.7 to 12.3 uCi, iv after 2 hrs by liquid scintillation counting; format: ADME, organism-based; in short: as §1
Spleen [34] = assay: Drug uptake in Sprague-Dawley rat spleen at 11.7 to 12.3 uCi, iv after 2 hrs by liquid scintillation counting; format: ADME, organism-based; in short: as §2
Testes [35] = assay: Drug uptake in Sprague-Dawley rat testes at 11.7 to 12.3 uCi, iv after 2 hrs by liquid scintillation counting; format: ADME, organism-based, Testis; in short: as §2
Thyroid gland [36] = assay: Drug uptake in Sprague-Dawley rat thyroid at 11.7 to 12.3 uCi, iv after 2 hrs by liquid scintillation counting; format: ADME, organism-based; in short: as §2
[37] = Drug uptake in Sprague-Dawley rat trachea at 11.7 to 12.3 uCi, iv after 2 hrs by liquid scintillation counting; format: ADME, organism-based; in short: as §2
Blood [38] = assay: Drug uptake in Sprague-Dawley rat blood at 11.7 to 12.3 uCi, iv after 2 hrs by liquid scintillation counting; format: ADME, organism-based; in short: as §1

C[N+](C)(C)Cc1ccc(C[N+](C)(C)C)c([125I])c1.[I-].[I-]
Drug uptake (Adrenal [1]): 0.094 % ID/g | Drug uptake [2]: 0.132 % ID/g | Drug uptake (Brain [3]): 0.044 % ID/g | Drug uptake [4]: 0.08 % ID/g | Drug uptake (Duodenum [5]): 0.085 % ID/g | Drug uptake [6]: 0.203 % ID/g | Drug uptake [7]: 0.121 % ID/g | Drug uptake [8]: 0.607 % ID/g | Drug uptake (Kidney [9]): 3.305 % ID/g | Drug uptake (Liver [10]): 0.129 % ID/g | Drug uptake (Lung [11]): 0.257 % ID/g | Drug uptake [12]: 0.467 % ID/g | Drug uptake (Pituitary gland [13]): 0.118 % ID/g | Drug uptake (Pancreas [14]): 0.075 % ID/g | Drug uptake (Spleen [15]): 0.137 % ID/g | Drug uptake (Testes [16]): 0.076 % ID/g | Drug uptake (Thyroid gland [17]): 0.095 % ID/g | Drug uptake [18]: 0.798 % ID/g | Drug uptake (Blood [19]): 0.277 % ID/g | Drug uptake (Adrenal [20]): 0.043 % ID/g | Drug uptake [21]: 0.078 % ID/g | Drug uptake (Brain [22]): 0.038 % ID/g | Drug uptake [23]: 0.022 % ID/g | Drug uptake (Duodenum [24]): 0.033 % ID/g | Drug uptake [25]: 0.108 % ID/g | Drug uptake [26]: 0.018 % ID/g | Drug uptake [27]: 0.087 % ID/g | Drug uptake (Kidney [28]): 1.834 % ID/g | Drug uptake (Liver [29]): 0.085 % ID/g | Drug uptake (Lung [30]): 0.087 % ID/g | Drug uptake [31]: 0.658 % ID/g | Drug uptake (Pituitary gland [32]): 0.082 % ID/g | Drug uptake (Pancreas [33]): 0.03 % ID/g | Drug uptake (Spleen [34]): 0.094 % ID/g | Drug uptake (Testes [35]): 0.034 % ID/g | Drug uptake (Thyroid gland [36]): 0.06 % ID/g | Drug uptake [37]: 0.089 % ID/g | Drug uptake (Blood [38]): 0.015 % ID/g
